Source: ChEMBL document CHEMBL4765483 (J Med Chem, 2021)

Experiments:
[1] = target: T1, Adenosine receptor A1 (Homo sapiens) (UniProt P30542); test: Displacement of [3H]DPCPX from human adenosine A1 receptor expressed in CHO cell membranes at 1 uM incubated for 60 mins by scintillation counting method; settings: Cell membrane
T1 sequence (whole entry): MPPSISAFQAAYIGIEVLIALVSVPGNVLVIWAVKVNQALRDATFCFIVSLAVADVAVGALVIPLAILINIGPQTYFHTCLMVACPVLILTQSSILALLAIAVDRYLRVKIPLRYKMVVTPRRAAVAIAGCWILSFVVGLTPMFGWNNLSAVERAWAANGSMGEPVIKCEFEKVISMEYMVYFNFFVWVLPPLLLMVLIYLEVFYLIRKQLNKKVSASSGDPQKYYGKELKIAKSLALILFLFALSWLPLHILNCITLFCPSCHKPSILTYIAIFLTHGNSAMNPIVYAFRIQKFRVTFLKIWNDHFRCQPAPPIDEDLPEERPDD

[2] = target: Adenosine receptor A2a (Homo sapiens) (UniProt P29274); test: Displacement of [3H]ZM2421385 from adenosine A2A receptor expressed in human HeLa cell membranes at 1 uM incubated for 30 mins by scintillation counting method; settings: Cell membrane
Adenosine receptor A2b = target: T2, Adenosine receptor A2b (Homo sapiens, UniProt P29275); test: Displacement of [3H]DPCPX from human adenosine A2B receptor expressed in HEK293 cell membranes incubated for 30 mins by scintillation counting method; parameters: species or system Cell membrane
T2 sequence (P29275 whole entry): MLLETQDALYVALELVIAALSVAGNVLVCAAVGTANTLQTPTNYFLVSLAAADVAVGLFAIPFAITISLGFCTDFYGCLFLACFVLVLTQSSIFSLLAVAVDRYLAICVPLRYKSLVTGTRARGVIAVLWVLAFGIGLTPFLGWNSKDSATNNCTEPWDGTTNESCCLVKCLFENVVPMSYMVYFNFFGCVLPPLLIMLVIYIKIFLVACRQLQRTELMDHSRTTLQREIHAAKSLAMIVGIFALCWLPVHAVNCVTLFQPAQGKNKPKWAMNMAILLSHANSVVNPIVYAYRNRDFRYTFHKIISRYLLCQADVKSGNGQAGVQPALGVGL

[3] = target: T3, Adenosine receptor A3 (Homo sapiens) (UniProt P0DMS8); test: Displacement of [3H]NECA from adenosine A3 receptor expressed in human HeLa cell membranes at 1 uM incubated for 180 mins by scintillation counting method; settings: Cell membrane
T3 sequence (whole entry): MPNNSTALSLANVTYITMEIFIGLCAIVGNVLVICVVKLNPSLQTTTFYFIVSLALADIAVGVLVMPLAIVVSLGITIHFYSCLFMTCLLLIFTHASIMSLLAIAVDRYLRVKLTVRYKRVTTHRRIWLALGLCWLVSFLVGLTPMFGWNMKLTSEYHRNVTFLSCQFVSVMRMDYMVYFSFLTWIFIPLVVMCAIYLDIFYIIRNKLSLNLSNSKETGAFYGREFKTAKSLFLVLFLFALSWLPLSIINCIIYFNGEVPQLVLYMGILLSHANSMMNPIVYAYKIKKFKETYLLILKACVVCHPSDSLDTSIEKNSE
Procedure, shortened: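 hA3AR in HeLa membranes (3 pmol/mg protein) with 10 nM [3H]NECA (KD 8.7 nM); nonspecific binding with 100 μM R-PIA; incubated 180 min at 25 °C, washed, filtered, radioactivity counted.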

[4] = target: T4, Adenosine receptor A2b (Homo sapiens) (UniProt P29275); test: Displacement of [3H]DPCPX from human adenosine A2B receptor expressed in HEK293 cell membranes at 1 uM incubated for 30 mins by scintillation counting method; settings: Cell membrane
T4 sequence (whole entry): T2 sequence (P29275 whole entry)

Sequence of Adenosine receptor A2a (Homo sapiens) (P29274 whole entry): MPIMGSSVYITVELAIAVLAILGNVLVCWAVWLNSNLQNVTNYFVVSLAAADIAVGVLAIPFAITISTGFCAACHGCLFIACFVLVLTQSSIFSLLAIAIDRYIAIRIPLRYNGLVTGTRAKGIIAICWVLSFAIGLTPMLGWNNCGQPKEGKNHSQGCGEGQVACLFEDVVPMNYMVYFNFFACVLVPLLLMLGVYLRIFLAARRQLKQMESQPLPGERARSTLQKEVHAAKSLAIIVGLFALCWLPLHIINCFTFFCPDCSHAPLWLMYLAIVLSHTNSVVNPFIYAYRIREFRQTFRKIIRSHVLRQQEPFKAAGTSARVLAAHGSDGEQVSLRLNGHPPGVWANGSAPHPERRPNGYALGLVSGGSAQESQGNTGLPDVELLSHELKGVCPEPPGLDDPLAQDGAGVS

SMILES	inhibition [1] [%]	inhibition [2] [%]	Ki (Adenosine receptor A2b) [nM]	inhibition [3] [%]	inhibition [4] [%]	inhibition ([4]; filed as antagonist) [%]
CC1=C(C(=O)OC2CCC2)C(c2ccsc2)NC(=O)N1 (racemic)	40	41	405	3	–	–
CC1=C(C(=O)OCC(C)C)C(c2cccs2)NC(=O)N1 (racemic)	25	12	2130	11	–	–
CC1=C(C(=O)OCc2ccccc2)C(c2ccoc2)NC(=O)N1 (racemic)	41	24	6650	1	–	–
CC1=C(C(=O)OC2CCCC2)C(c2ccsc2)NC(=O)N1 (racemic)	5	1	659	5	–	–
CC1=C(C(=O)OCC2CCC2)C(c2cccs2)NC(=O)N1 (racemic)	39	22	2840	1	–	–
CC1=C(C(=O)OCC2CC2)C(c2ccoc2)NC(=O)N1 (racemic)	29	43	426	3	–	–
CCCOC(=O)C1=C(C)NC(=O)NC1c1ccsc1 (racemic)	44	48	201	6	–	–
CC1=C(C(=O)OCC2CC2)C(c2cccs2)NC(=O)N1 (racemic)	23	27	1570	1	–	–
CC1=C(C(=O)OCc2ccccc2)C(c2ccsc2)NC(=O)N1C (racemic)	46	30	4520	14	–	–
CC1=C(C(=O)OC2CCC2)C(c2ccoc2)NC(=O)N1 (racemic)	20	32	307	1	–	–
CC1=C(C(=O)OC(C)(C)C)C(c2ccoc2)NC(=O)N1 (racemic)	11	9	4440	2	–	–
CC1=C(C(=O)OC2CCCC2)C(c2ccoc2)NC(=O)N1 (racemic)	6	1	1010	1	–	–
CC1=C(C(=O)CC(C)C)C(c2ccsc2)NC(=O)N1 (racemic)	37	19	1000	14	–	–
CC1=C(C(=O)OCC2CCC2)C(c2ccoc2)NC(=O)N1 (racemic)	46	25	739	2	–	–
CC1=C(C(=O)CC(C)C)C(c2ccoc2)NC(=O)N1 (racemic)	23	20	1010	18	–	–
CC1=C(C(=O)OCC(C)C)C(c2ccsc2)NC(=O)N1 (racemic)	56	37	1190	21	–	–
CC1=C(C(=O)OCC2CC2)C(c2ccsc2)NC(=O)N1 (racemic)	39	46	724	3	–	–
CC1=C(C(=O)OC(C)C)C(c2ccsc2)NC(=S)N1 (racemic)	–	–	315	–	–	–
CCOC(=O)C1=C(C)N=C(S)NC1c1cccs1 (racemic)	–	–	3250	–	–	–
CC1=C(C(=O)OCc2ccccc2)C(c2cccs2)NC(=O)N1 (racemic)	45	30	1920	8	–	–
CCCOC(=O)C1=C(C)NC(=O)NC1c1cccs1 (racemic)	43	30	1520	32	–	–
CCC(C)OC(=O)C1=C(C)NC(=O)NC1c1ccoc1 (racemic)	13	1	201	11	–	–
CC1=C(C(=O)OCC2CCC2)C(c2ccsc2)NC(=O)N1 (racemic)	48	32	1040	2	–	–
CC1=C(C(=O)OC(C)(C)C)C(c2ccoc2)NC(=S)N1 (racemic)	18	15	1890	19	–	–
CCCOC(=O)C1=C(C)NC(=S)NC1c1cccs1 (racemic)	7	1	–	10	3	–
CC1=C(C(=O)OC(C)(C)C)C(c2cccs2)NC(=O)N1C (racemic)	18	12	–	22	24	–
CC(=O)C1=C(C)NC(=O)NC1c1ccsc1 (racemic)	9	1	–	1	24	–
CC1=C(C(=O)OC2CCCCC2)C(c2ccoc2)NC(=O)N1 (racemic)	15	3	–	1	4	–

Next, values leading:

inhibition [1] [%]	inhibition [2] [%]	Ki (Adenosine receptor A2b) [nM]	inhibition [3] [%]	inhibition [4] [%]	inhibition ([4]; filed as antagonist) [%]	SMILES
1	23	577	14	–	–	CC1=C(C(=O)OC2CCCC2)C(c2ccco2)NC(=O)N1 (racemic)
1	6	807	1	–	–	CCCC(=O)C1=C(C)NC(=O)NC1c1ccco1 (racemic)
6	1	84.3	3	–	–	CCC(C)OC(=O)C1=C(C)NC(=O)NC1c1ccco1 (racemic)
16	6	240	31	–	–	CC1=C(C(=O)CC(C)C)C(c2ccco2)NC(=O)N1 (racemic)
42	22	561	1	–	–	CC1=C(C(=O)OCC2CCC2)C(c2ccco2)NC(=O)N1 (racemic)
11	20	984	1	–	–	COC(=O)C1=C(C)N=C(S)NC1c1ccco1 (racemic)
21	14	801	1	–	–	CC1=C(c2ncc(C)o2)C(c2ccoc2)NC(=O)N1 (racemic)
8	13	6.3	1	–	–	CC1=C(C(=O)OC(C)C)[C@@H](c2ccco2)NC(=S)N1
27	23	905	4	–	–	CC1=C(c2ncc(C)o2)C(c2ccco2)NC(=O)N1 (racemic)
10	9	11.1	6	–	–	CCOC(=O)C1=C(C)NC(=O)N[C@@H]1c1ccsc1
34	20	1130	2	–	–	CC1=C(c2ncc(C)o2)C(c2ccsc2)NC(=O)N1 (racemic)
2	2	1060	7	–	–	CC1=C(C(=O)C2CC2)C(c2ccco2)NC(=O)N1 (racemic)
36	26	887	3	–	–	CC1=C(C(=O)OCc2ccccc2)C(c2ccco2)NC(=O)N1 (racemic)
9	2	637	3	–	–	CC1=C(C(=O)SC(C)C)C(c2ccoc2)NC(=O)N1 (racemic)
19	41	95.1	1	–	–	CC1=C(C(=O)OC2CCC2)C(c2ccco2)NC(=O)N1 (racemic)
27	36	199	13	–	–	CC1=C(C(=O)OCC(C)C)C(c2ccco2)NC(=O)N1 (racemic)
1	2	–	2	22	–	CCCC(=O)C1=C(C)NC(=O)NC1c1ccoc1 (racemic)
32	12	–	4	–	41	CC1=C(C(=O)OCc2ccccc2)C(c2ccco2)NC(=S)N1 (racemic)
